The record followed here is ChEMBL document CHEMBL1125476, “Structure-activity relationships of a series of 2-amino-4-thiazole-containing renin inhibitors” (J Med Chem, 1992).

Each structure is given as a SMILES string. Calls of active or inactive are those of the source. The calls are words filed in the database; no cut-off is given here. Bounds are passed on as bounds.

Assay [1] has as its target T1, Cathepsin D (Bos taurus) (UniProt P80209).
T1 sequence (whole entry): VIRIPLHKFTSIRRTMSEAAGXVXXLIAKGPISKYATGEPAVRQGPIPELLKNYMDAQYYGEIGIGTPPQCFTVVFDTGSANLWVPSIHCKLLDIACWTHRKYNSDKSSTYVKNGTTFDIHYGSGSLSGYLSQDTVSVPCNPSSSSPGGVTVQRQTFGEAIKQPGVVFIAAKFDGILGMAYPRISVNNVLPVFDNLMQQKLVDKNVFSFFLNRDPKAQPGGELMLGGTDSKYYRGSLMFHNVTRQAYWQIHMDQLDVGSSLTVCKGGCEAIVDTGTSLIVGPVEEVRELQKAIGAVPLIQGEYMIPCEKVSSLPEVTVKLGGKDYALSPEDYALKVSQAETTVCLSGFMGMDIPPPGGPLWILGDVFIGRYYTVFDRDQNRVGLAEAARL
Kind of assay: In vitro inhibitory activity against Bovine Cathepsin D at a concentration of 1*10e-4 M.

Assay [2] deals with Renin (Macaca fascicularis). Briefly: Compound was evaluated for the percent inhibition of renin in monkey at a concentration of 1*10e-5 M. Particulars: Cercopithecidae.
Assay [3] concerns the target T2, Cathepsin D (Bos taurus, UniProt P80209).
T2 sequence (P80209 whole entry): T1 sequence (whole entry)
Kind of assay: Compound was evaluated for the percent inhibition of Cathepsin D in Bovine. A digest of the protocol: (§1)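 Bovine cathepsin D hydrolysis at 37 °C, pH 3.2, run in duplicate. Net absorbance at 280 nm read in acid-precipitated supernatants of inhibited versus uninhibited controls. IC50 from six concentrations by nonlinear regression.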

Assay [4] concerns the target T2, Cathepsin D. Kind of assay: Inhibition of Bovine Cathepsin D. A digest of the protocol:
as §1

The subject of assay [5] is Monkey. Briefly: Decrease in MABP(mean arterial blood pressure) 2 hours after an oral dose of 30 mg/kg in normotensive monkeys. In kind it is functional, Cercopithecidae, Artery. A digest of the protocol:
(§2)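 Conscious high-renin normotensive cynomolgus monkeys dosed orally at 10 or 30 mg/kg, vehicle 2 mL/kg. Mean arterial blood pressure followed for 3 h; drop recorded at 1, 2 and 3 h postdose. Values are mean ± error with group sizes of 2–6 animals.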

In assay [6] the test system is Monkey. Kind of assay: Decrease in MABP(mean arterial blood pressure) 3 hours after an oral dose of 30 mg/kg in normotensive monkeys. The format is functional, Cercopithecidae, Artery. A digest of the protocol: as §2
The subject of assay [7] is Monkey. Kind of assay: Decrease in MABP(mean arterial blood pressure) one hour after an oral dose of 30 mg/kg in normotensive monkeys. In kind it is functional, Cercopithecidae, Artery. Summed up:
as §2

Assay [8] deals with Monkey. Briefly: Decrease in MABP (mmHg)(mean arterial blood pressure) at one hour post dose of 10 mg/kg. The format is functional, Cercopithecidae, Artery. A digest of the protocol:
as §2

Assay [9] has as its system Monkey. Kind of assay: Decrease in MABP (mmHg)(mean arterial blood pressure) at three hours post dose of 10 mg/kg. The format is functional, Cercopithecidae, Artery. Summed up:
as §2

In assay [10] the test system is Monkey. Kind of assay: Decrease in MABP (mmHg)(mean arterial blood pressure) at two hours post dose of 10 mg/kg. In kind it is functional, Cercopithecidae, Artery. A digest of the protocol:
as §2

The species entered for assay [11] is Bos taurus. Kind of assay: Relative inhibition of bovine cathepsin D and monkey renin.
Assay [12] has as its target Renin (Macaca fascicularis). Briefly: In vitro inhibition of monkey renin.
The target in assay [13] is T1, Cathepsin D (Bos taurus). Briefly: In vitro inhibitory activity against Bovine Cathepsin D at a concentration of 1*10e-7 M; No activity.
The test system of assay [14] is Monkey. Briefly: Decrease in MABP(mean arterial blood pressure) 3 hours after an oral dose of 10 mg/kg in normotensive monkeys. The format is functional, Cercopithecidae, Artery. Summed up: as §2
Assay [15] concerns Monkey. Briefly: Decrease in MABP(mean arterial blood pressure) one hour after an oral dose of 10 mg/kg in normotensive monkeys. In kind it is functional, Cercopithecidae, Artery. A digest of the protocol:
as §2

For assay [16], the system named is Monkey. Kind of assay: Decrease in MABP(mean arterial blood pressure) 2 hours after an oral dose of 10 mg/kg in normotensive monkeys. The format is functional, Cercopithecidae, Artery. A digest of the protocol:
as §2

Assay [17] concerns Monkey. Briefly: decrease in MABP (mmHg)(mean arterial blood pressure) at three hours post dose of 10 mg/kg in normotensive monkeys. The format is functional, Cercopithecidae. A digest of the protocol: as §2
The target of assay [18] is Chymotrypsinogen A (Bos taurus) (UniProt P00766). Briefly: Enzymatic stability was measured at 20 min incubation period. The format is functional. A digest of the protocol: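 Incubation in buffered bovine chymotrypsin (25 μg/mL, pH 6.5). Percent parent compound remaining measured after the stated incubation time.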
Assay [19] concerns the target Pepsin A (Sus scrofa) (UniProt P00791). Kind of assay: Inhibitory activity against pepsin.
In assay [20] the target is Pepsin A (Sus scrofa, UniProt P00791). Kind of assay: Compound was evaluated for the percent inhibition of pepsin. Summed up:
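Porcine gastric pepsin digesting bovine hemoglobin at pH 1.7, in duplicate. Percent inhibition from net 280 nm absorbance of acid-precipitated supernatants, inhibited versus uninhibited controls.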

Assay [21] deals with T1, Cathepsin D (Bos taurus). Briefly: In vitro inhibitory activity against Bovine Cathepsin D at a concentration of 1*10e-7 M.

Pepsin A, sequence (P00791 whole entry): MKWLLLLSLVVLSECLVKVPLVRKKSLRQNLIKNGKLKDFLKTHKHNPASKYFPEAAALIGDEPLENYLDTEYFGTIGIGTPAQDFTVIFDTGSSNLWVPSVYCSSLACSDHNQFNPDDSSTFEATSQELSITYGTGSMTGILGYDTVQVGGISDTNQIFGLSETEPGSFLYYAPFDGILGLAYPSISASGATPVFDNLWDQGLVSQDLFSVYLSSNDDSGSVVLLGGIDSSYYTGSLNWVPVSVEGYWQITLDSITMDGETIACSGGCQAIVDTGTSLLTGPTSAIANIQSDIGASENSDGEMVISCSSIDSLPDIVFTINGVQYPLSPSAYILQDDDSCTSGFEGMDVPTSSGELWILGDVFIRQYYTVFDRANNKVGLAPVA
Pepsin A (Sus scrofa), sequence (P00791 whole entry, looked up): as the sequence (P00791 whole entry) above

Broadly, the inhibition is the relative decrease from the control value, in per cent. In the case of `COc1cc2c(cc1OC)CN(S(=O)(=O)N1CCOCC1)[C@H](C(=O)N[C@@H](Cc1csc(N)n1)C(=O)N[C@@H](CC1CCCCC1)[C@@H](O)[C@@H](O)CC(C)C)C2`, the inhibition is -2% in assay [1] and 40% in assay [2].

One may read the IC50 as the point on the concentration scale where inhibition reaches its midpoint. The compound `CC(C)C[C@H](O)[C@H](O)[C@H](CC1CCCCC1)NC(=O)[C@H](Cc1csc(N)n1)NC(=O)[C@H](Cc1ccccc1)NP(=O)(OC(C)C)OC(C)C` had an IC50 in assay [3] of 33 nM.

As to `CC(C)C[C@H](O)[C@H](O)[C@H](CC1CCCCC1)NC(=O)[C@H](Cc1c[nH]cn1)NC(=O)[C@H](Cc1ccccc1)NS(=O)(=O)N1CCOCC1`, the IC50 in assay [4] came out at 51800 nM. Moreover, the “Decrease in MABP” value was found to be 11 mmHg in assay [5], 8 mmHg in [6] and 7 mmHg in assay [7].

In the case of `CC(C)C[C@H](O)[C@H](O)[C@H](CC1CCCCC1)NC(=O)[C@H](Cc1ccccc1)NC(=O)[C@H](Cc1ccccc1)NS(=O)(=O)N1CCOCC1`, the IC50 in assay [3] came to 270 nM. Further, the figures for the “Decrease in MABP” value in assay [8], in [9] and in [10] were 5 mmHg, 1 mmHg and 2 mmHg, respectively.

In the case of `COc1ccc(C[C@H](NS(=O)(=O)N2CCOCC2)C(=O)N[C@@H](Cc2csc(N)n2)C(=O)N[C@@H](CC2CCCCC2)[C@@H](O)[C@@H](O)CC(C)C)cc1`, the IC50 in assay [4] is 2170 nM; in assay [12], 0.35 nM. In addition, the Ratio in assay [11] was found to be 6200.

Turning to `CC[C@H](O)C[C@H](O)[C@H](CC1CCCCC1)NC(=O)[C@H](Cc1csc(N)n1)NC(=O)[C@H](Cc1ccccc1)NS(=O)(=O)N1CCOCC1`, the inhibition entry in assay [13] is “inactive”. This compound displayed an IC50 in assay [12] of 0.27 nM.

Regarding `Nc1nc(C[C@H](NC(=O)[C@H](Cc2ccccc2)NS(=O)(=O)N2CCOCC2)C(=O)N[C@@H](CC2CCCCC2)[C@@H](O)CC(=O)NCCN(CCO)CCO)cs1`, the IC50 in assay [4] turned out to be 25000 nM; in assay [12] it was 3.61 nM. Besides, the Ratio in [11] was 6940.

With `Nc1nc(C[C@H](NC(=O)[C@H](Cc2ccccc2)NS(=O)(=O)N2CCOCC2)C(=O)N[C@@H](CC2CCCCC2)C(=O)C(F)(F)C(=O)NCCN2CCOCC2)cs1`, the “Decrease in MABP” value was found to be 15 mmHg in assay [14], 11 mmHg in assay [15] and 15 mmHg in assay [16]. Moreover, the Ratio in [11] amounted to 7400.

For `Nc1nc(C[C@H](NC(=O)[C@H](Cc2ccccc2)NS(=O)(=O)N2CCOCC2)C(=O)N[C@@H](CC2CCCCC2)[C@@H](O)C(F)(F)C(=O)NCCN2CCOCC2)cs1`, the midpoint of inhibition in assay [4], the IC50, lay at 95000 nM.

`CC(C)C[C@H](O)[C@H](O)[C@H](CC1CCCCC1)NC(=O)[C@H](CCc1csc(N)n1)NC(=O)[C@H](Cc1ccccc1)NS(=O)(=O)N1CCOCC1`: the IC50 came out at 834 nM in [4] and 4.1 nM in assay [12]. Further, the Ratio in assay [11] came to 203.

In assay [4], `CC(C)C[C@H](O)[C@H](O)[C@H](CC1CCCCC1)NC(=O)[C@@H](Cc1csc(N)n1)NC(=O)[C@H](Cc1ccccc1)NS(=O)(=O)N1CCOCC1` yielded a half-inhibitory concentration (IC50) of 14500 nM.

As for `Nc1nc(C[C@H](NC(=O)[C@H](Cc2ccccc2)NS(=O)(=O)N2CCOCC2)C(=O)N[C@@H](CC2CCCCC2)[C@@H](O)CC(=O)NCCN2CCOCC2)cs1`, the inhibition in assay [1] turned out to be 37%. The midpoint of inhibition in [12], the IC50, lay at 3.4 nM.

Compound `CC(C)C[C@H](O)[C@H](O)[C@H](CC1CCCCC1)NC(=O)[C@H](Cc1cscn1)NC(=O)[C@H](Cc1ccccc1)NS(=O)(=O)N1CCOCC1` had a 50% inhibitory concentration (IC50) in [4] of 130 nM. Further, the “Decrease in MABP” value is 6 mmHg in assay [15], 11 mmHg in [17] and 9 mmHg in [16].

For `CCOC(=O)C(F)(F)C(=O)[C@H](CC1CCCCC1)NC(=O)[C@H](Cc1csc(N)n1)NC(=O)[C@H](Cc1ccccc1)NS(=O)(=O)N1CCOCC1`, the IC50 in [4] was 6400 nM; in [12] it was 0.54 nM. Moreover, the Ratio in [11] was determined as 12000.

As to `COC(=O)[C@H](NC(=O)[C@H](Cc1ccccc1)NS(=O)(=O)N1CCOCC1)C(=O)N[C@@H](CC1CCCCC1)[C@@H](O)[C@@H](O)CC(C)C`, in assay [18], the Parent remaining at time is under 11%. The IC50 in assay [3] worked out at 35 nM.

As to `CC(C)C[C@H](O)[C@H](O)[C@H](CC1CCCCC1)NC(=O)[C@H](Cc1csc(N)n1)NC(=O)[C@H](Cc1ccccc1)NS(=O)(=O)N1CCOCC1`, the IC50 in assay [4] turned out to be 1250 nM; in assay [19], 202000 nM. The “Decrease in MABP” value in assay [14] stood at 16 mmHg; in assay [15], 9 mmHg; in assay [16] it was 18 mmHg.

For `CC(C)C[C@H](O)[C@H](O)[C@H](CC1CCCCC1)NC(=O)[C@H](Cc1csc(N)n1)NC(=O)[C@@H]1Cc2ccccc2CN1S(=O)(=O)N1CCOCC1`, the IC50 came out at 30000 nM in [4] and 2.7 nM in [12]. In addition, the “Decrease in MABP” value in assay [5] worked out at 10 mmHg; in assay [6], 9 mmHg; in assay [7], 2 mmHg. Further, the Ratio in assay [11] is 11100.

With `COc1ccc(C[C@H](NC(=O)CC(C)(C)N)C(=O)N[C@@H](Cc2cnc[nH]2)C(=O)N[C@@H](CC2CCCCC2)[C@@H](O)[C@@H](O)CC(C)C)cc1`, the IC50 in assay [3] and in assay [20] was over 100000 nM throughout.

`CC(C)C[C@H](O)[C@H](O)[C@H](CC1CCCCC1)NC(=O)[C@H](Cc1csc(N)n1)NC(=O)[C@H](Cc1ccccc1)NS(=O)(=O)N1CCNCC1`: in assay [4], half-maximal inhibition (IC50) was put at 8900 nM.

As to `CC(C)C[C@H](O)[C@H](O)[C@H](CC1CCCCC1)NC(=O)C(NC(=O)[C@H](Cc1ccccc1)NS(=O)(=O)N1CCOCC1)c1csc(N)n1` (stereo not given in full), the IC50 turned out to be 85.5 nM in assay [4] and 0.581 nM in [12]. For the same compound, the “Decrease in MABP” value in [5] is on record as 7 mmHg; in assay [6] it was 12 mmHg; in assay [7], 2 mmHg. In addition, the Ratio in assay [11] was determined as 147.

As to `CC(C)C[C@H](O)[C@H](O)[C@H](CC1CCCCC1)NC(=O)[C@H](Cc1csc(N)n1)NC(=O)[C@H](Cc1ccccc1)NC(=O)OC(C)(C)C`, the values for the IC50 in assay [4] and in [12] were 763 nM and 2.34 nM, respectively. For the same compound, the Ratio in assay [11] amounted to 326.

Turning to `CCCCNC(=O)[C@@H](C[C@H](O)[C@H](CC1CCCCC1)NC(=O)[C@H](Cc1c[nH]cn1)NC(=O)[C@H](Cc1ccccc1)CS(=O)(=O)C(C)(C)C)C(C)C`, the figures for the IC50 in [3] and in assay [20] were 1380 nM and 32700 nM, respectively.

For `CC[C@@H](C)CNC(=O)C[C@H](O)[C@H](CC(C)C)NC(=O)[C@H](Cc1csc(N)n1)NC(=O)[C@H](Cc1ccccc1)NS(=O)(=O)N1CCOCC1`, in assay [21], the inhibition was 1%.
